From PubChem BioAssay
Rows were chosen to be rich in hits. Some 1.3% of all compounds tested hit in one or more screens of this group.
NR2E3 ag-1 = NR2E3 agonists in two-hybrid cells, primary screen, cell-based, luminescence, CHO-S, Gal4-NCOR/VP16-NR2E3 | Photoreceptor-specific nuclear receptor (Homo sapiens), Q9Y5X4 | inhibition of corepressor binding, % at 3.98 µM | luciferase | 0.35% of 360,000 active;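 active means inhibition above the mean of all tested compounds plus 3 SD, cut at about 70% in these data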;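 further: 0% = DMSO with NR2E3 transfected cells and 100% = cells lacking NR2E3 construct; higher means lower luciferase signal from less NR2E3 corepressor binding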
PP1 counter = PP1-alpha phosphatase inhibitors, primary screen, counter-screen for PP5 inhibitor project, biochemical, fluorescence, OMFP substrate, single point; inhibition, % at 6.7 µM; AID 2235, 2010; Serine/threonine-protein phosphatase PP1-alpha catalytic subunit (Homo sapiens), P62136; 0.9% of 320,000 active; purified PP1alpha;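 active means inhibition above the mean inhibition of all tested compounds plus 3 SD, computed separately for each screening campaign, cut at about 15% in these data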
PP5 primary = PP5 phosphatase inhibitors, primary screen, biochemical, fluorescence. inhibition, % at 6.7 µM. 0.18% of 320,000 active. purified PP5c, OMFP substrate fluorescence. Serine/threonine-protein phosphatase 5 (Homo sapiens), P53041;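 active means inhibition above the campaign's mean inhibition across all tested compounds plus 3 SD, cut at about 9.5% in these data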;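 further: 0% = DMSO only and 100% = 100 µM cantharidin control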
Target sequence (P53041 whole entry, looked up): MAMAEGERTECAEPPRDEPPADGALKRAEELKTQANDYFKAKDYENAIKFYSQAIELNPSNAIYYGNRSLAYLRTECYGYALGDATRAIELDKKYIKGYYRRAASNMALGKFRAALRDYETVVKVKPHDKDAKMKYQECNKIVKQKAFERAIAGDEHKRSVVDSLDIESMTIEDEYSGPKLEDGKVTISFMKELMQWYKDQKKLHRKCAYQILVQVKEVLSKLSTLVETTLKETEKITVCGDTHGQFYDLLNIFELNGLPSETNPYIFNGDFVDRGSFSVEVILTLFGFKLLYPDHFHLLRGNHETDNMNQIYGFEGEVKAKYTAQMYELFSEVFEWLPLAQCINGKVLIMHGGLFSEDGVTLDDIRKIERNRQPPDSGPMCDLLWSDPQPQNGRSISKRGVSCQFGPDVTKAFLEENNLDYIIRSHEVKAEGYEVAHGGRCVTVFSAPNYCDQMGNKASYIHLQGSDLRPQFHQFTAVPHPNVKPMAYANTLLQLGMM
NR2E3 ag-2 = inhibitors of NR2E3-RetCOR corepressor binding, primary screen, NR2E3 agonist project, biochemical, TR-FRET, GST-NR2E3, biotin-RetCOR; AID 2300, 2010; inhibition of corepressor binding, % at 4.78 µM; 1536-well; 0.12% of 320,000 active;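 active means percent inhibition above the cutoff of mean plus 3 SD of all tested compounds, set per screening campaign, cut at about 20% in these data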;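 further: 0% = DMSO wells and 100% = biotin wells as full block of FRET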
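Test system – NR2E3–RetCOR corepressor complex · Quantity – NR2E3 fusion 1.35 nM · Buffer or medium – Tris pH 7.5 · Incubation – Compound–protein incubation for 5 h at 4 °C · Technique – TR-FRET, Eu(K)-anti-GST donor, streptavidin-D2 acceptor, ex 340, em 617/671 nm · Evaluation – percent inhibition of 671/617 nm emission ratio versus biotin and DMSO controls · Plate – 1536-well format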
PP5 inh confirm = PP5 phosphatase inhibitors, confirmation, biochemical, fluorescence, human; shares compounds with PP5 primary; Purified PP5, fluorogenic phosphatase substrate; inhibition, % at 6.7 µM; 22% of 460 active; AID 2331, 2010; in the data active means inhibition above about 9.5%
PP1 counter 3x = PP1 phosphatase inhibitors, counter-screen for PP5 inhibitor project, biochemical, fluorescence, triplicate | shares compounds with PP5 primary | PP1 enzyme, fluorescent phosphatase substrate | inhibition, % at 6.7 µM | 4% of 460 active | AID 2355, 2010; in the data active means inhibition above about 16%
The depositor's hits bear a star; x = no result given.

SMILES	NR2E3 ag-1	PP1 counter	PP5 primary	NR2E3 ag-2	PP5 inh confirm	PP1 counter 3x
O=C(/C=C/c1ccc(O)cc1)c1ccc(NC2=C(N3CCCCC3)C(=O)c3ccccc3C2=O)cc1	-32.9	4.1	9.9*	4.6	37.1*	0.6
O=C1C(Nc2ccccc2)=C(N2CCCCC2)C(=O)c2ccccc21	-40.5	1.7	10.5*	3.5	32.7*	-0.5
CCCCOc1ccc(C(=O)NCCOc2cccc(OC)c2)cc1	-35.7	-0.6	9.8*	-2.2	-1.0	-0.8
O=C(CCCN1C(=O)/C(=C/c2ccccc2Cl)SC1=S)Nc1cccnc1	43.6	16.9*	2.7	-1.1	x	x
CC(C)(C)OC(=O)N1CCC(NC(=O)c2nc[nH]c2C(=O)NCC(=O)OCc2ccccc2)CC1	34.4	4.5	1.4	1.3	x	x
CCn1c(NC(=O)c2ccco2)c(-c2ccccc2Cl)c(=O)c2ccccc21	-0.3	-0.7	11.6*	-0.4	-7.6	-5.1
CCOC(=O)C1CCCN(CC(O)COc2ccc(OC)cc2C(C)(C)C)C1 (centres undefined)	-28.3	1.2	10.7*	-0.8	0.2	-3.8
Cc1ccc(S(=O)(=O)NC(=O)C2(C)CCN2C(=O)C2CC2)cc1 (centres undefined)	-9.4	x	x	x	x	x
COC(=O)Cc1c(C)c2ccc(OC3CCCCC3=O)cc2oc1=O (centres undefined)	-38.0	x	x	x	x	x
CC(=NNC(=S)N1CCCCCC1)c1cccc2cccnc12	-6.1	x	x	x	x	x
Cc1cc(NC(=O)Nc2ccc(OCc3ccccc3)cc2)n(C)n1	12.8	2.7	1.3	4.7	x	x
CCNCc1cc(Br)c(OCC(=O)Nc2ccccc2)c(OC)c1	10.2	-0.1	9.9*	-0.9	-0.4	-3.1
CC[C@@]1(O)C(=O)OCc2c1cc1n(c2=O)Cc2cc3c(CN(C)C)c(O)ccc3nc2-1	43.6	-16.8	2.4	14.5	x	x
CCOC(=O)[C@H]1[C@H]2COc3ccc(C)cc3[C@@H]2N2C(=O)c3ccccc3NC(=O)[C@@]12C	-29.0	-2.8	3.4	3.8	x	x
CN(C)C(=O)Cn1c(SCC(=O)NC2CCCCC2)nc2ccccc21	-13.9	-1.6	10.0*	1.5	-0.9	-2.0
COc1ccc(/C=N/Nc2cc(N(C)C)nc(N(C)C)n2)cc1	-4.7	-0.6	14.2*	0.2	42.6*	9.8
CCN(CC(=O)NC(C)(C)C)C(=O)c1ccccc1SCC(=O)NC1CCCCCCC1	-2.9	-9.5	1.7	3.1	x	x
CC(C)Oc1cc(NC(=O)CS(=O)CC(=O)Nc2cccc(C(F)(F)F)c2)c(Cl)cc1Cl (centres undefined)	9.4	11.8	12.8*	4.7	5.0	4.8
O=C(CCNC(=O)c1ccc(Br)cc1)NC1CCCc2ccccc21 (centres undefined)	25.4	-1.4	-3.0	1.2	x	x
N#CCC(=O)Nc1ccc(C(=O)OCC(=O)N(C2CCCCC2)C2CCCCC2)cc1	-21.6	4.2	1.7	-4.6	x	x
COc1ccccc1N1CCN(c2nc(C)nc3c2oc2ccccc23)CC1	0.4	1.2	10.4*	0.5	0.9	-0.1
COc1ccc(OC)c(NC(=O)c2[nH]c(C)c(C(C)=O)c2C)c1	-18.8	1.6	2.0	-2.0	x	x
CCOC1=CC2=C(C(=O)C(Cl)=CC2=O)[C@@H]2CN(S(=O)(=O)c3ccc(C)cc3)[C@@H](c3ccccc3)[C@H]12	-7.1	x	x	x	x	x
Oc1cccc(-c2nnc(-c3cccc(O)c3)nn2)c1	-122.1	x	x	x	x	x
Cn1nnnc1Sc1ncnc2scc(-c3ccc(Cl)cc3)c12	16.0	2.8	0.7	0.6	x	x
SMILES	NR2E3 ag-1	PP1 counter	PP5 primary	NR2E3 ag-2	PP5 inh confirm	PP1 counter 3x
COc1cnc(-c2ccccc2)nc1Oc1cccc(C)c1	16.2	0.5	5.5	-3.2	x	x
Cc1cc(NS(=O)(=O)c2ccc(Nc3nc(-c4ccc(C)c(C)c4)cs3)cc2)no1	7.9	3.7	10.8*	0.6	5.4	9.1
NNC(=O)CCc1ccc(S(=O)(=O)N2CCOCC2)cc1	-1.1	-3.0	11.5*	1.6	-1.1	-1.4
O=C1OCCC1Sc1nnc(-c2ccc3c(c2)OCO3)o1 (centres undefined)	-15.0	-2.0	0.7	1.4	x	x
CCc1ccc(C2=NN(c3ccc(S(N)(=O)=O)cc3)C(c3ccc(F)cc3)C2)cc1 (centres undefined)	0.2	-1.6	12.0*	8.2	1.6	1.1
COc1cc(OC)c(C2C=CC(=O)CC2)c(OC)c1 (centres undefined)	9.6	x	x	x	x	x
CC1(NC(=O)CCc2nc3sc4c(c3c(=O)[nH]2)CCCC4)CCS(=O)(=O)C1 (centres undefined)	-14.7	-22.1	10.3*	6.5	-4.0	-2.1
Cc1ccc([C@H]2C(C(=O)O)=CC[C@@H](c3cccc(Cl)c3)N2S(=O)(=O)c2ccc(C)cc2)cc1	-8.5	x	x	x	x	x
CC(C)C[C@H](NC(=O)c1[nH]cnc1C(=O)N[C@H](C)c1ccccc1)C(=O)OC(C)(C)C	-9.4	11.2	10.2*	5.9	7.7	8.8
COCC(=O)N(Cc1cc2cccc(C)c2[nH]c1=O)c1ccccc1	-4.8	-3.0	10.0*	1.4	-1.9	-2.9
OC(c1cc(F)cc(Cl)c1)c1ncc(-c2ccc(Cl)cc2)[nH]1 (centres undefined)	12.2	x	x	x	x	x
Cc1[nH]n(-c2ccccc2)c(=O)c1C(C[N+](=O)[O-])c1ccc(F)cc1 (centres undefined)	3.6	-0.8	12.6*	0.9	-0.9	-2.9
CC(=O)Nc1ccc(NC2=C/C(=N/S(=O)(=O)c3cccs3)c3ccccc3C2=O)cc1	17.0	3.3	13.6*	3.2	31.6*	0.0
Nc1cc(=O)[nH]c(SCC(=O)N2CCCC2)n1	-0.3	x	x	x	x	x
O=C(NCc1ccccc1Br)c1ccco1	10.4	-5.1	3.3	3.0	x	x
CN(CC(=O)NCCc1ccc(Cl)cc1)S(=O)(=O)c1ccc2c(c1)c(=O)n(C)c(=O)n2C	5.8	-8.6	2.3	4.1	x	x
C=CC(=O)Nc1ccc(N(C)c2ccnc(Nc3ccc(N4CCN(C)CC4)cc3)n2)cc1	35.1	x	x	x	x	x
CN(C(=O)CSc1nc2ccc(Cl)cc2[nH]1)C1CCS(=O)(=O)C1 (centres undefined)	2.6	x	x	x	x	x
C[C@H](NC(=O)c1nc[nH]c1C(=O)N[C@@H](Cc1ccccc1)C(=O)OC(C)(C)C)C(=O)OC(C)(C)C	-5.4	11.1	10.8*	-2.4	7.1	10.0
O=S(=O)(c1ccc2oc3ccccc3c2c1)N1CCCC1	-9.6	0.7	1.1	0.0	x	x
